Source: PubChem BioAssay
HNF4A DNA FP: change in binding of human HNF4 alpha to DNA | AID 1224865 | HNF4a-FITC DNA binding, fluorescence polarization, 1 h | activity change, % at 10 µM | 360,000 tested, 0.3% active | P41235; in the data active = activity change above about 30%, passing the limit was not always enough
PP1 counter: PP1-alpha (human) inhibition in PP5 counter-screen; P62136; purified PP1alpha, OMFP fluorescence; AID 2235; 320,000 tested, 0.9% active; inhibition, % at 6.7 µM;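 active = inhibition above the mean inhibition of all tested compounds plus 3 SD, computed separately for each screening campaign, cut at about 15% in these data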
CSN deneddyl inh: CSN deneddylation inhibition; inhibition, % at 12.5 µM; Purified CSN, SCF-Nedd8-OG deneddylation, fluorescence polarization; Q92905; 360,000 tested, 0.38% active; AID 651999;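 active = pattern-corrected inhibition above about 35%, with an unprinted fluorescence ratio check between 0.5 and 1.5, limit read from the data, passing the limit was not always enough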
Target sequence (Q92905 whole entry, looked up, one chain of several): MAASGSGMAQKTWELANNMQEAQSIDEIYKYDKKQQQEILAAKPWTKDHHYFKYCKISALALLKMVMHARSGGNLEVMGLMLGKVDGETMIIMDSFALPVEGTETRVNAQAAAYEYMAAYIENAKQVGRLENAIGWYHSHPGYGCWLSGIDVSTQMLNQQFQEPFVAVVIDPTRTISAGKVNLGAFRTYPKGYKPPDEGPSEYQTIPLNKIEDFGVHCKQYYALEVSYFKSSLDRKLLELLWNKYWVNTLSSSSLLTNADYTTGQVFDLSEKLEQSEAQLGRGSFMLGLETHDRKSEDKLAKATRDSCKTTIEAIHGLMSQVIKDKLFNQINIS
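Assay system: purified human Csn5 enzyme expressed in HEK293T cells; Input: 0.24 nM Csn5 enzyme, final concentration; Reagent: 10 nM SCFSkp2-Nedd8OG; Compound dosing: 12.5 µM single point; Times: reaction 90 min, room temperature; Technique: fluorescence polarization readout.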
TPT1 inhibitor: inhibitors of Candida albicans tRNA 2'-phosphotransferase TPT1; 300,000 tested, 0.81% active; inhibition, % at 5 µM; recombinant caTPT1, FP RNA substrate dephosphorylation;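 active = inhibition above the mean of all tested compounds plus 3 SD, set per screening campaign, cut at about 24% in these data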
Rpn11 inh: Rpn11 (human) deubiquitinase inhibition | O00487 | human 26S proteasome, Ub4-pepOG fluorescence polarization; 20S core pre-blocked with epoxomicin | inhibition, % at 20 µM | 360,000 tested, 0.59% active;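 active = inhibition at 20 µM, scaled to each plate's controls, above about 33%, limit read from the data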
Target sequence (O00487 whole entry, looked up): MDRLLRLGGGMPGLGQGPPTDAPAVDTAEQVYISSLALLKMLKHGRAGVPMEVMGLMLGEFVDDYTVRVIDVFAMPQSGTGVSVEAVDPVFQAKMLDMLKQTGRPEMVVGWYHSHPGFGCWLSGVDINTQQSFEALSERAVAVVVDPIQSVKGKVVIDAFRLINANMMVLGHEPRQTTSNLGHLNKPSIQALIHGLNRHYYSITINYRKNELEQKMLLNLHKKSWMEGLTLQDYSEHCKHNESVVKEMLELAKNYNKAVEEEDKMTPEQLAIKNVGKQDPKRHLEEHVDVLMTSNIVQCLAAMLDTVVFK
NadD inh: NadD (S. aureus) enzyme inhibition; purified NadD enzyme, colorimetric absorbance read-out; inhibition, % at 20 µM; 360,000 tested, 0.78% active; AID 602399; in the data active = inhibition above about 26%
NadD conf: NadD (S. aureus) inhibition, single concentration confirmation; 2,000 tested, 13% active; AID 624309; inhibition, % at 20 µM; shares compounds with NadD inh; purified S. aureus NadD, colorimetric enzyme assay; in the data active = inhibition mostly above about 42%, no sharp cut-off; inactive = mostly below about 42%
Hits are given with their value; i = inactive; nt = no result given. Only some compounds are listed: those with a hit (about 2.7% of all), similar ones and a draw of the others.

SMILES	HNF4A DNA FP	PP1 counter	CSN deneddyl inh	TPT1 inhibitor	Rpn11 inh	NadD inh	NadD conf
O=C1NC(=O)C(=CC=Cc2ccccc2)S1	i	nt	i	nt	i	i	nt
COc1c(/C=N/Nc2ccc([N+](=O)[O-])cc2[N+](=O)[O-])c(C)nn1-c1ccccc1	i	i	i	i	i	i	nt
COc1ccc(C2/C(=C(/O)c3ccc4c(c3)CC(C)O4)C(=O)C(=O)N2CCCN2CCOCC2)cc1 (centres undefined)	i	i	i	i	i	i	nt
CC1C=CCC2C(=O)N(c3cccc(C(=O)Nc4ccc(Br)cc4)c3)C(=O)C12 (centres undefined)	i	i	i	i	i	i	nt
O=C(Nc1cccc(S(=O)(=O)NC2=NCCC2)c1)c1ccccc1OC(F)F	i	i	i	i	i	i	nt
O=[N+]([O-])c1ccc(Nc2nc(NC3CCCCC3)nc(N3CCCC3)n2)cc1	i	i	i	i	i	39	i
CCCCNC(=O)C1=C(N)C(C(=O)Nc2ccc(C)c(S(=O)(=O)N3CCCCC3)c2)SC1=Nc1ccc(C)cc1C (centres undefined)	i	i	i	i	i	40	i
CC(C)C[C@H]1CN([C@@H](Cc2ccccc2)CN2CCC[C@H]2CN2C(=O)C(=O)NC[C@@H]2Cc2ccc(O)cc2)C(=O)C(=O)N1CC1CCCCCC1	i	nt	i	nt	nt	36	i
CC1=NN(c2ccc([N+](=O)[O-])cc2)C(=O)/C1=C\N(C)C	i	i	i	i	i	i	nt
Cc1cccc(N2CC(C(=O)Nc3nnc(SCCN4CCOCC4)s3)CC2=O)c1 (centres undefined)	i	i	i	i	i	27	i
CCCc1ccc(-c2cc(C(=O)N/N=C/c3ccc([N+](=O)[O-])o3)c3ccccc3n2)cc1	i	17	i	i	i	34	i
Cc1nn(-c2ccccc2)c(N2CCCCC2)c1/C=N/NC(=O)c1ccncc1	i	i	i	i	i	i	nt
COc1ccccc1NS(=O)(=O)c1ccc(N/N=C/c2c(C)nn(-c3ccccc3)c2N2CCCC2)c([N+](=O)[O-])c1	i	i	i	i	i	38	i
CC(C)c1ccc2oc(-c3ccc(NC(=O)c4ncn[nH]4)cc3)nc2c1	i	i	i	i	i	38.7	i
Cc1[nH]c2ccc(C(=O)NCCCN3CCCC3)cc2c1C	i	i	i	i	i	i	nt
COc1ccc(-c2nc3cccc(C)n3c2NCC2CCCO2)cc1O (centres undefined)	i	i	i	i	i	i	nt
COc1ccccc1N1CCN(c2nc3ccccc3nc2C(C#N)C(=O)OC(C)C)CC1 (centres undefined)	i	i	i	i	i	37	i
CN(C)c1ccc(-c2cccc(C3CC=CC4C3C(=O)N(Cc3ccccc3)C4c3ccc(C(F)(F)F)cc3)c2)cc1 (centres undefined)	i	i	i	i	i	31	i
NS(=O)(=O)c1ccc(NC(=O)/C=C/c2cn(-c3ccccc3)nc2-c2cccc(Cl)c2)cc1	i	i	i	i	i	41.3	i
Cc1ccc(CN2C(=O)C(Cc3ccccc3)Nc3ncnc(N4CCN(c5ccccc5)CC4)c32)cc1 (centres undefined)	i	i	i	i	i	27.8	i
CC(C)(C)c1ccc(N=C2SCC(=O)N2Cc2cccs2)cc1	i	i	i	i	i	i	nt
Nc1nonc1-c1nc2ccccc2n1CC(=O)N/N=C\c1ccc(-c2ccc(Cl)cc2)o1	i	i	i	i	i	42	i
CC(C)(O)CC[C@@H](O)[C@](C)(O)C1CC[C@@]2(O)C3=CC(=O)[C@]4(O)C[C@@H](O)[C@@H](O)C[C@]4(C)C3CC[C@]12C (some centres undefined)	i	i	i	nt	i	i	nt
O=C1NC[C@H](Cc2ccccc2)N(C[C@H]2CCCN2C[C@H](Cc2ccccc2)N2C[C@H](Cc3ccc(O)cc3)N(CC3CCCCCC3)C(=O)C2=O)C1=O	i	nt	i	nt	i	31	48
CSc1ncc(CN2CCCC(C(=O)Nc3ccc(-c4ccco4)cc3)C2)cn1 (centres undefined)	i	i	i	i	i	47.1	i
SMILES	HNF4A DNA FP	PP1 counter	CSN deneddyl inh	TPT1 inhibitor	Rpn11 inh	NadD inh	NadD conf
O=C(O)c1ccccc1NS(=O)(=O)c1ccc(N/N=C/c2ccc(O)c(O)c2)c([N+](=O)[O-])c1	i	nt	i	nt	i	i	nt
Cc1cc(C)nc(NS(=O)(=O)c2ccc(NC(=O)CN3C(=O)S/C(=C\c4ccccc4)C3=O)cc2)n1	i	i	i	i	i	41	i
COc1ccc(-c2nn(-c3ccccc3)cc2C(=O)N/N=C/c2ccc([N+](=O)[O-])o2)cc1	i	i	i	i	i	31	i
CCOc1c(Cl)cc(CNc2ccc(N3CCCC3)cc2)cc1OC	i	nt	i	nt	i	32.7	i
NC(=O)COc1ccc2oc(=O)cc(-c3cc4ccccc4o3)c2c1	i	i	i	i	i	i	nt
Cc1cc(-c2cc(-c3ccc(Cl)cc3)nc(N)c2C#N)co1	i	i	i	i	i	84	i
O=C(C[C@@H]1CC[C@H](NC(=O)c2ccc3c(c2)OCO3)[C@@H](CO)O1)NCc1ccc(F)cc1	i	nt	i	nt	nt	nt	nt
C#CCOCCOCCOCCNc1nc(N2CCN(C(=O)CCCCCCCCCCNC(=O)Cn3cc(CCCCCN)nn3)CC2)nc(N2CCN(C(=O)CCCCCCCCCCNC(=O)[C@@H](CCC(=O)O)n3cc(CCCCCN)nn3)CC2)n1	i	i	i	i	i	i	nt
CN(C)/C=C(\C=N\OCc1ccc(Cl)cc1Cl)C(=O)Nc1ccc(Cl)c(Cl)c1	i	i	i	i	i	29	i
CCOCCCn1c(=N)c(S(=O)(=O)c2ccc(C)cc2)cc2c(=O)n3cc(C)ccc3nc21	i	i	i	i	i	i	nt
Cc1cccc(NC(=O)c2nc[nH]c2C(=O)NCCCCCCNC(=O)c2[nH]cnc2C(=O)Nc2cccc(C)c2)c1	i	i	i	nt	i	37	i
Cc1ccc(O)c(C(=O)c2cnc3c(c2)c(-c2ccc(F)cc2)c(C#N)c(=O)n3C)c1	i	i	i	i	i	28.4	i
CCOC(=O)c1c(CSc2ccccc2)n(C)c2cc(Br)c(OC)c(O)c12	i	i	i	i	i	i	nt
CCOc1ccccc1N1CCN(S(=O)(=O)c2ccc3c4c(cccc24)C(=O)N3)CC1	i	i	i	i	i	30	i
NC(=O)[C@@H]1CC2(CC(c3cccc(NC(=O)COc4ccc(Cl)cc4)c3)=NO2)CN1C(=O)COc1ccc(Cl)cc1 (some centres undefined)	i	i	i	i	i	47.9	i
C=CCOc1ccc(C2/C(=C(/O)c3ccc4c(c3)CC(C)O4)C(=O)C(=O)N2CCCN2CCOCC2)cc1 (centres undefined)	i	i	i	i	i	29	i
COc1ccc(C(=O)Nc2cc(C(C)=O)c(C)oc2=O)cc1	i	i	i	i	i	i	nt
N#CC1=C(S)N(c2ccccc2)C(c2ccc(-c3cccc(Cl)c3)o2)NC1=O (centres undefined)	i	i	i	i	i	41.7	i
